Measurements reported in ChEMBL document CHEMBL5226322, “Harnessing the Role of HDAC6 in Idiopathic Pulmonary Fibrosis: Design, Synthesis, Structural Analysis, and Biological Evaluation of Potent Inhibitors” (J Med Chem, 2021).
≈ marks a conversion by molar mass, not a printed value. Calls of active or inactive are those of the source. No cut-off for these calls is given here.

Assays:
Histone deacetylase 1 = Histone deacetylase 1 (Homo sapiens, UniProt Q13547); experiment: Inhibition of HDAC1 in human NB-4 cells assessed as increase in acetylation of histone H3 at 5 uM incubated for 30 hrs by western blot analysis; assay type: cell-based
Chain of Histone deacetylase 1 (Q13547 whole entry): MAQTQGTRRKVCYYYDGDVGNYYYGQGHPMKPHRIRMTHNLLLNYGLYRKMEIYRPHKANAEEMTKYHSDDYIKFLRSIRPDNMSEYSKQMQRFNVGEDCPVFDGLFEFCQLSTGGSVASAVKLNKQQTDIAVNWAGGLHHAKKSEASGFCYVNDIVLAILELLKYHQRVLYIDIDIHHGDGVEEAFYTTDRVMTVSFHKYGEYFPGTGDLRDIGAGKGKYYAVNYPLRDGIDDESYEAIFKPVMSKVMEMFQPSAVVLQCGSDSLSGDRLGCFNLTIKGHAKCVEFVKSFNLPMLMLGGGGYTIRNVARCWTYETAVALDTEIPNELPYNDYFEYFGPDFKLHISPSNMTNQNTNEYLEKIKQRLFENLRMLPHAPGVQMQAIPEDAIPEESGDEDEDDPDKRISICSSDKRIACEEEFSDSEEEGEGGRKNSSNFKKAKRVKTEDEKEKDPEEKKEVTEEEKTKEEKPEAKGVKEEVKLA
Procedure, shortened: (§1)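 Whole lysates (35 μg) and acid-extracted histones (2 μg) run on SDS-PAGE and blotted for acetylated tubulin or acetyl-histone H3; GAPDH or H4 as loading controls.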

Airway basal cell [1] = experiment: Inhibition of cell proliferation in IPF patient derived human Airway basal cell at 20 to 50 nM incubated for 14 days by MTT assay; assay type: functional, cell-based; details: dose 20-50 nM, time 14.0 day
Procedure, shortened: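 IPF patient airway basal cell 3D organoid cultures (10⁴ cells in Matrigel, 1:1 BEGM/DMEM) treated 14 days at 1–50 nM, medium changed weekly. Proliferation read by colorimetric MTT on day 14. Mean ± SEM of triplicates, n=3; repeated-measures ANOVA/Friedman test. Reported IC50 is the mean of the count-based and MTT-based IC50s.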

[2] = biological target: T1, Protein deacetylase HDAC6 (Homo sapiens, UniProt Q9UBN7); experiment: Inhibition of human recombinant HDAC6 using ZMAL (Z-(Ac)Lys-AMC) as fluorogenic substrate incubated for 120 mins by microplate reader assay
T1 sequence (Q9UBN7 whole entry): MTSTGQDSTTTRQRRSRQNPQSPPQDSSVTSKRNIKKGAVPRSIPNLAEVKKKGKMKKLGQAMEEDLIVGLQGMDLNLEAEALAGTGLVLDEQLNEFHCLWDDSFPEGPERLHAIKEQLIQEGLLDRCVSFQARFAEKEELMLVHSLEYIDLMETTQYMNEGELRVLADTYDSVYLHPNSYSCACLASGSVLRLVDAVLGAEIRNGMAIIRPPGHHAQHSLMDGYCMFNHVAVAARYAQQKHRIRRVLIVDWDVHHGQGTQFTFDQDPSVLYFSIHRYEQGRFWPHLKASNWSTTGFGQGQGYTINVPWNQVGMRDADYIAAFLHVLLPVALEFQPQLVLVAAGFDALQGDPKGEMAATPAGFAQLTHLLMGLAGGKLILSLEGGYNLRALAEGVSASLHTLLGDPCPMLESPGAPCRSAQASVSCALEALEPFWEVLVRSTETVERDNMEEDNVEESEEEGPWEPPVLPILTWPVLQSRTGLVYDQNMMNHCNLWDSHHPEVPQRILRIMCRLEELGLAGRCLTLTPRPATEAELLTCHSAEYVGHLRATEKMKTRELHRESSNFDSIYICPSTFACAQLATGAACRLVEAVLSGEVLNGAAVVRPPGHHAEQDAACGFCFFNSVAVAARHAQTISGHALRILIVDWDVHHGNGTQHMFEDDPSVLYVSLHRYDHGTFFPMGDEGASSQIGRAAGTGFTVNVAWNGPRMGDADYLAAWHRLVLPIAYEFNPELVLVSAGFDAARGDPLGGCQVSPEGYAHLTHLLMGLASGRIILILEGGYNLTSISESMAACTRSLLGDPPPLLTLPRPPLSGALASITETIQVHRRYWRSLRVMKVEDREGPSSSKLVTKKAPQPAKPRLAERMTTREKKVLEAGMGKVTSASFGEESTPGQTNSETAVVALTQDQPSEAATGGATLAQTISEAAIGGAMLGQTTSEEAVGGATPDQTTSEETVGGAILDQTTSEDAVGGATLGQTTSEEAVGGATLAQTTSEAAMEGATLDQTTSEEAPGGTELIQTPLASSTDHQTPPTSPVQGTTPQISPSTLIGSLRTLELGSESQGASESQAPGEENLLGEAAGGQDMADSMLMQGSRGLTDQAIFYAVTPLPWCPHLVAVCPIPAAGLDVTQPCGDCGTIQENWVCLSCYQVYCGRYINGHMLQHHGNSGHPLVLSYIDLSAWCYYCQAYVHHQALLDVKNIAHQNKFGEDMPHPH

[3] = biological target: T2, Protein deacetylase HDAC6 (Homo sapiens) (UniProt Q9UBN7); experiment: Inhibition of HDAC6 in human NB-4 cells assessed as increase in acetylation of alpha-tubulin at 5 uM incubated for 30 hrs by western blot analysis; assay type: cell-based; procedure, shortened: as §1
T2 sequence (whole entry): T1 sequence (Q9UBN7 whole entry)

[4] = biological target: T2, Protein deacetylase HDAC6 (Homo sapiens); experiment: Inhibition of HDAC6 in human U87 cells assessed as increase in acetylation of alpha-tubulin at 5 uM incubated for 30 hrs by western blot analysis; assay type: cell-based; procedure, shortened: as §1
[5] = Solubility of the compound at pH 3 PBS buffer incubated for 24 hrs by HPLC-UV analysis; assay type: physicochemical; details: pH 3, 24 h
Procedure, shortened: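 Compound from 10 mM DMSO stock diluted to 250 μM (2.5% DMSO), either in 50 mM acetic acid (pH 3.0) or in 50 mM aqueous PBS (pH 7.4). Shaken 24 h at 25 °C, PTFE-filtered and diluted 1:2. Quantified by RP-18 HPLC-UV at 254 nm against a 250 μM standard in MeCN/water. Run in triplicate and averaged.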

Airway basal cell [6] = experiment: Inhibition of spheroid count in IPF patient derived human Airway basal cell assessed as reduction in sphere count at 20 to 50 nM incubated for 14 days by Bright-field microscopy analysis; assay type: functional, cell-based; details: dose 20-50 nM, time 14.0 day
Procedure, shortened: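 Airway basal cells from bronchial brushings of IPF patients, 10⁴ cells in Matrigel on transwell inserts with 1:1 BEGM/DMEM. Treated 14 days (1–50 nM per methods; 0.1–50 nM per legend), medium changed every 7 days.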

[7] = Metabolic stability in human liver microsome assessed as apparent decay constant at 5 uM in presence of NADPH incubated up to 60 mins by HPLC analysis; assay type: ADME; details: microsomes, 1 h
Procedure, shortened: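 Compound at 5 μM, added in MeCN, incubated at 37 °C in 100 mM phosphate buffer pH 7.4 with 0.5 mg/mL human liver microsomal protein. Reaction started with an NADPH-generating system (2 mM NADPH, glucose-6-phosphate, G6P dehydrogenase, MgCl2). Stopped with MeCN at time points over 0–60 min. Remaining compound measured by RP-18 HPLC-UV at 254 nm, in triplicate. First-order depletion constant k; CLint = k × incubation volume / microsomal protein.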

| Compound | inhibition (Histone deacetylase 1) | inhibition (Airway basal cell [1]) | IC50 [2] | inhibition [3] | inhibition [4] | solubility [5] | inhibition (Airway basal cell [6]) | K [7] |
| --- | --- | --- | --- | --- | --- | --- | --- | --- |
| CN1CCC2(CC1)c1ccccc1N(Cc1ccc(C(=O)NO)cc1)C2c1ccccc1F (racemic) | Active | Active | 28.5 nM | Active | Active | 456 µM (≈ 203 µg/mL) | Active | 0.01297 min⁻¹ |
| CC1(C)c2ccccc2N(Cc2ccc(C(=O)NO)cc2)C1c1cccnc1 (racemic) | inactive | Active | 41.9 nM | Active | Active | 459 µM (≈ 171 µg/mL) | Active | 0.01357 min⁻¹ |
